As a reminder, the IC50 is the concentration at which inhibition is half-maximal. As usually defined, the inhibition is the change of the read-out against control, counted positive when it falls. One may read the EC50 as the concentration that produces a half-maximal response. In general, Emax refers to the maximal effect, on the per cent scale that the assay sets.

Each structure is given as a SMILES string. Bounds are passed on as bounds.

For assay [1], the target named is T1, Cannabinoid receptor 1 (Homo sapiens, UniProt P21554). As to the kind of experiment: Antagonist activity at human CB1 receptor stably expressed in RD-HGA16 cells assessed as inhibition of CP55,940-induced calcium mobilization after 15 mins by FLIPR assay. It is filed as functional, cell-based. (Calcium flux is commonly read through the fluorescence of an indicator in the cells.)
T1 sequence (P21554 whole entry): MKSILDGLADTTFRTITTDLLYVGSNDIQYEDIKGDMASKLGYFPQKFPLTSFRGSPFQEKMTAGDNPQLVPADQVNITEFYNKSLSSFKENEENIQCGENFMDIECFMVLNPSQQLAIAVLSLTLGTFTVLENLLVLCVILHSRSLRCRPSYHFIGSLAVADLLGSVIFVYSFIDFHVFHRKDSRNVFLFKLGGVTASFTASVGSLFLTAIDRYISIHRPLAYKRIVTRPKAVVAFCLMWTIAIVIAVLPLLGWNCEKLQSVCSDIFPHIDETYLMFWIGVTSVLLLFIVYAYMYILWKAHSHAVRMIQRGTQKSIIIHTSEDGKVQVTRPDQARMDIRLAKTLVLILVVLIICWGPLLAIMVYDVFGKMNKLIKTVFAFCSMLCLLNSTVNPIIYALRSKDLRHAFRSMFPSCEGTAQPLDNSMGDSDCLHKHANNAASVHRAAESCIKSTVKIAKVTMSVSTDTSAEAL

The target in assay [2] is T1, Cannabinoid receptor 1. As to the kind of experiment: Agonist activity at human CB1 receptor stably expressed in RD-HGA16 cells assessed as calcium mobilization at 10000 nM after 15 mins by FLIPR assay relative to CP55,940. It is filed as functional, cell-based. The method in brief:
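Cells plated at 25 000/well the day before in Ham's F12 with 10% FBS, then loaded 45 min at 37 °C with Calcium 5 dye in HBSS/20 mM HEPES/2.5 mM probenecid, pH 7.4. Vehicle pretreatment for 15 min at 37 °C; test compound added on-line, fluorescence read every 1 s over 90 s.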

Assay [3] has as its target T2, Cannabinoid receptor 2 (Homo sapiens, UniProt P34972). As to the kind of experiment: Antagonist activity at human CB2 receptor stably expressed in CHO-RD-HGA16 cells assessed as inhibition of CP55,940-induced calcium mobilization at 10000 nM after 15 mins by FLIPR assay. Format: functional, cell-based.
For assay [4], the target named is T2, Cannabinoid receptor 2. The assay is described as follows: Antagonist activity at human CB2 receptor stably expressed in CHO-RD-HGA16 cells assessed as inhibition of CP55,940-induced calcium mobilization after 15 mins by FLIPR assay. It is filed as functional, cell-based.
Assay [5] concerns the target T1, Cannabinoid receptor 1. The assay is described as follows: Displacement of [3H]CP55,940 from human CB1 receptor expressed in HEK293 cells after 1 hr by scintillation counting. Format: cell-based. A general note: In a radioligand displacement assay an active substance lowers the binding of a labelled ligand.
The target of assay [6] is T1, Cannabinoid receptor 1. The assay is described as follows: Displacement of [3H]CP55,940 from human CB1 receptor expressed in HEK293 cells after 1 hr by scintillation counting relative to control. It is filed as cell-based.
For assay [7], the target named is T1, Cannabinoid receptor 1. The assay is described as follows: Allosteric modulation at human CB1 receptor stably expressed in RD-HGA16 cells assessed as inhibition of CP55,940-induced calcium mobilization after 15 mins by FLIPR assay. Format: functional, cell-based. The method in brief:
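Cells plated the day before at 25 000/well and loaded 45 min at 37 °C with Calcium 5 dye in HBSS/20 mM HEPES/2.5 mM probenecid, pH 7.4. Fluorescence was read every 1 s for 90 s.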

T2 sequence (P34972 whole entry): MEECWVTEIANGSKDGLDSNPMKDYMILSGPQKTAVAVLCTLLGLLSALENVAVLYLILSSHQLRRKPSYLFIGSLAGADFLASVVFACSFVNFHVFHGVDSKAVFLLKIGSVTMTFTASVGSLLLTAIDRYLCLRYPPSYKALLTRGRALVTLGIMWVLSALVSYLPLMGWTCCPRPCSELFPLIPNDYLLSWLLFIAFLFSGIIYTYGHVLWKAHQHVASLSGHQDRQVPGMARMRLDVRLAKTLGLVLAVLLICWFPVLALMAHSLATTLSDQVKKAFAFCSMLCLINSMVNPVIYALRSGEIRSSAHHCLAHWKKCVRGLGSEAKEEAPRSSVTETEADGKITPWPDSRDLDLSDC

In the case of `O=C(Nc1cccc(-c2cccc(N3CCCC3)n2)c1)Nc1ccc2c(c1)OCO2`, the IC50 in assay [1] was 312 nM. Also, in assay [2], the Activity is below 15%. Further, the inhibition in assay [3] is below 35%.
`O=C(Nc1cccc(-c2cccc(N3CCCC3)n2)c1)Nc1ccc(Cl)c(Cl)c1`: the IC50 in assay [1] was 161 nM; in assay [4], above 10000 nM. Besides, in assay [2], the Activity is below 15%.
With `O=C(Nc1ccc(Cl)nc1)Nc1cccc(-c2cccc(N3CCCC3)n2)c1`, in assay [1], the IC50 came to 135 nM. In assay [2], the Activity was below 15%. Moreover, the inhibition in assay [3] was below 35%. Besides, the EC50 in assay [5] came out at 408 nM. The same compound displayed an Emax in assay [6] of 196%.
As to `CCNc1cccc(-c2cccc(NC(=O)Nc3ccc(Cl)cc3)c2)n1`, the IC50 in assay [1] was 181 nM. Besides, in assay [2], the Activity was below 15%. Also, the inhibition in assay [3] was below 35%.
On to `Cc1cc(C)cc(NC(=O)Nc2cccc(-c3cccc(N4CCCC4)n3)c2)c1`, for which, in assay [1], the 50% inhibitory concentration (IC50) is 1880 nM. In addition, in assay [2], the Activity was below 15%. Moreover, the inhibition in assay [3] is below 35%.
Turning to `CNc1cccc(-c2cccc(NC(=O)Nc3ccc(Cl)cc3)c2)n1`, the IC50 in assay [1] came out at 317 nM. The Activity in assay [2] was below 15%. Moreover, the inhibition in assay [3] was below 35%.
On the same counts, the results for `COc1ccc(NC(=O)Nc2cccc(-c3cccc(N4CCCC4)n3)c2)cc1` are 189 nM, below 15% and below 35%.
The like results for `CCCCN(CCCC)c1cccc(-c2cccc(NC(=O)Nc3ccc(Cl)cc3)c2)n1` were, in that order, 693 nM, below 15% and below 35%.
Turning to `O=C(Nc1cc(Cl)cc(Cl)c1)Nc1cccc(-c2cccc(N3CCCC3)n2)c1`, the half-inhibitory concentration (IC50) in assay [1] is 716 nM; in assay [4] it was above 10000 nM. Also, the Activity in assay [2] came out at 22.2%.
On to `O=C(Nc1ccc(Cl)cc1)Nc1cccc(-c2cccc(NC3CCCC3)n2)c1`, for which the IC50 was 501 nM in assay [1] and above 10000 nM in assay [4]. In assay [2], the Activity was 35%.
`N#Cc1ccc(NC(=O)Nc2cccc(-c3cccc(N4CCCC4)n3)c2)cc1`: the IC50 is 33 nM in assay [1] and above 10000 nM in assay [4]. Further, the Activity in assay [2] was 30%; in assay [7] it was “Dose-dependent effect”. For the same compound, the midpoint of the response in assay [5], the EC50, lay at 55.2 nM. The same compound had an Emax in assay [6] of 172%.
In the case of `CCN(CC)c1cccc(-c2cccc(NC(=O)Nc3ccc(Cl)cc3)c2)n1`, the IC50 in assay [1] stood at 125 nM. Moreover, the Activity in assay [2] was below 15%. For the same compound, the inhibition in assay [3] is below 35%.
In the case of `CCc1c(C(=O)NCCc2ccc(N3CCCCC3)cc2)[nH]c2ccc(Cl)cc12`, the inhibition entry in assay [1] is “Dose-dependent effect”.
In the case of `CCCN(C)c1cccc(-c2cccc(NC(=O)Nc3ccc(Cl)cc3)c2)n1`, the IC50 in assay [1] came to 156 nM. Moreover, the Activity in assay [2] was below 15%. For the same compound, in assay [3], the inhibition is below 35%.
For `O=C(Nc1cccc(-c2cccc(N3CCCC3)n2)c1)Nc1cccc2ccccc12`, the IC50 in assay [1] is above 10000 nM. Also, the Activity in assay [2] is below 15%. In addition, the inhibition in assay [3] was below 35%.
With `O=C(Nc1ccc(Cl)cc1)Nc1cccc(-c2cccc(N3CCCCC3)n2)c1`, the IC50 was 95 nM in assay [1] and above 10000 nM in assay [4]. In addition, in assay [2], the Activity worked out at 35%. This compound also returned an Emax in assay [6] of 132%.
Regarding `Cc1ccc(NC(=O)Nc2cccc(-c3cccc(N4CCCC4)n3)c2)cc1`, the IC50 in assay [1] is 203 nM. In assay [2], the Activity is below 15%. In addition, the inhibition in assay [3] was below 35%.
On to `CCCCNc1cccc(-c2cccc(NC(=O)Nc3ccc(Cl)cc3)c2)n1`, for which the IC50 in assay [1] worked out at 93 nM. Moreover, the Activity in assay [2] turned out to be 26.5%. Moreover, in assay [3], the inhibition is below 35%. For the same compound, in assay [5], it took 1520 nM to reach a half-maximal effect (EC50). This compound also yielded a maximal effect (Emax) in assay [6] of 161%.
Consider `O=C(Nc1ccc([N+](=O)[O-])cc1)Nc1cccc(-c2cccc(N3CCCC3)n2)c1`, for which, in assay [1], the IC50 was found to be 100 nM. Moreover, in assay [2], the Activity was found to be 27.9%. The inhibition in assay [3] is below 35%.
Consider `CC(=O)Nc1cccc(-c2cccc(NC(=O)Nc3ccc(Cl)cc3)c2)n1`, for which the IC50 in assay [1] is 251 nM; in assay [4] it was 5120 nM. The Activity in assay [2] is 47%.
For the compound `CN(C)c1ccc(NC(=O)Nc2cccc(-c3cccc(N4CCCC4)n3)c2)cc1`, the IC50 in assay [1] is 1640 nM. In assay [2], the Activity was below 15%. The inhibition in assay [3] is below 35%.
Regarding `CCCCCCNc1cccc(-c2cccc(NC(=O)Nc3ccc(Cl)cc3)c2)n1`, the IC50 in assay [1] turned out to be 1360 nM. In addition, the Activity in assay [2] was below 15%. In addition, in assay [3], the inhibition is below 35%.
`O=C(Nc1ccc(Cl)cc1)Nc1cccc(-c2cccc(N3CCCC3)n2)c1`: in assay [1], the inhibition result is “Dose-dependent effect”. The Activity in assay [2] is 28.2%. The IC50 in assay [4] was above 10000 nM. This compound had an Emax in assay [6] of 174%.
Consider `CC(C)c1ccccc1NC(=O)Nc1cccc(-c2cccc(N3CCCC3)n2)c1`, for which, in assay [1], the IC50 is above 10000 nM. The Activity in assay [2] is below 15%. Besides, in assay [3], the inhibition was below 35%.
For the compound `CCCCCNc1cccc(-c2cccc(NC(=O)Nc3ccc(Cl)cc3)c2)n1`, the IC50 in assay [1] was found to be 867 nM. Moreover, the Activity in assay [2] was below 15%. The inhibition in assay [3] is below 35%.
As to `O=C(Nc1cccc(Cl)c1)Nc1cccc(-c2cccc(N3CCCC3)n2)c1`, in assay [1], the IC50 was determined as 228 nM. For the same compound, the Activity in assay [2] is 19.6%. For the same compound, the inhibition in assay [3] is below 35%.
For `CCc1ccccc1NC(=O)Nc1cccc(-c2cccc(N3CCCC3)n2)c1`, in assay [1], the IC50 is above 10000 nM. The Activity in assay [2] is below 15%. Also, the inhibition in assay [3] was below 35%.
With `O=C(Nc1ccc(F)cc1)Nc1cccc(-c2cccc(N3CCCC3)n2)c1`, the IC50 in assay [1] is 32 nM. Moreover, in assay [2], the Activity worked out at 23.2%. Besides, the inhibition in assay [3] is below 35%. Also, the EC50 in assay [5] amounted to 207 nM. Besides, the Emax in assay [6] amounted to 172%.
Consider `O=C(Nc1cccc(-c2cccc(N3CCCC3)n2)c1)Nc1ccc2ccccc2c1`, for which the IC50 in assay [1] amounted to 888 nM. In addition, in assay [2], the Activity is below 15%. Further, the inhibition in assay [3] is below 35%.
On the same counts, the results for `CCN(C)c1cccc(-c2cccc(NC(=O)Nc3ccc(Cl)cc3)c2)n1` are 53.7 nM, below 15% and below 35%.
As to `CCCN(CCC)c1cccc(-c2cccc(NC(=O)Nc3ccc(Cl)cc3)c2)n1`, the IC50 in assay [1] turned out to be 372 nM. The Activity in assay [2] was 29%. Besides, the inhibition in assay [3] is below 35%.
Consider `O=C(Nc1ccccc1)Nc1cccc(-c2cccc(N3CCCC3)n2)c1`, for which the IC50 in assay [1] amounted to 166 nM. Besides, the Activity in assay [2] was below 15%. Also, in assay [3], the inhibition was below 35%.
On the same counts, the results for `CCCNc1cccc(-c2cccc(NC(=O)Nc3ccc(Cl)cc3)c2)n1` are 311 nM, 19.6% and below 35%.
The like results for `O=C(Nc1ccc(Br)cc1)Nc1cccc(-c2cccc(N3CCCC3)n2)c1` were, in that order, 98 nM, below 15% and below 35%.
Take `CN(C)c1cccc(-c2cccc(NC(=O)Nc3ccc(Cl)cc3)c2)n1`: in assay [1], the IC50 came to 27.4 nM. The Activity is below 15% in assay [2] and “Dose-dependent effect” in assay [7]. Also, the inhibition in assay [3] was below 35%. In addition, the EC50 in assay [5] amounted to 663 nM. For the same compound, the Emax in assay [6] was found to be 184%.
For the compound `Cc1cccc(C)c1NC(=O)Nc1cccc(-c2cccc(N3CCCC3)n2)c1`, in assay [1], the IC50 is above 10000 nM. Also, the Activity in assay [2] was below 15%. Moreover, in assay [3], the inhibition is below 35%.
On to `COc1cc(NC(=O)Nc2cccc(-c3cccc(N4CCCC4)n3)c2)cc(OC)c1OC`, for which the IC50 in assay [1] and in assay [4] was above 10000 nM in each case. In addition, the Activity in assay [2] was below 15%.
On to `CCCCN(C)c1cccc(-c2cccc(NC(=O)Nc3ccc(Cl)cc3)c2)n1`, for which, in assay [1], the IC50 came out at 104 nM. For the same compound, the Activity in assay [2] worked out at 22.1%. For the same compound, the inhibition in assay [3] is below 35%.

Values taken from ChEMBL document CHEMBL3351332 (J Med Chem, 2014).
